Source: PubChem
E-selectin induc = induces E-selectin expression in human endothelial cells; P16581; 0.37% of 260,000 active; activation, % at 7.58 µM; HUVEC E-selectin immunofluorescence imaging; normalized: neutral wells 0, TNF-alpha wells 100; AID 686992;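 active = mean E-selectin-positive cell signal at least 10% of the positive control, reached in at least 60% of replicates, without over 20% cell loss; inconclusive = no rule given, readout overlaps actives, possibly toxicity-flagged; inactive = the rest, including those meeting only one limit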
Target sequence (P16581 whole entry, looked up): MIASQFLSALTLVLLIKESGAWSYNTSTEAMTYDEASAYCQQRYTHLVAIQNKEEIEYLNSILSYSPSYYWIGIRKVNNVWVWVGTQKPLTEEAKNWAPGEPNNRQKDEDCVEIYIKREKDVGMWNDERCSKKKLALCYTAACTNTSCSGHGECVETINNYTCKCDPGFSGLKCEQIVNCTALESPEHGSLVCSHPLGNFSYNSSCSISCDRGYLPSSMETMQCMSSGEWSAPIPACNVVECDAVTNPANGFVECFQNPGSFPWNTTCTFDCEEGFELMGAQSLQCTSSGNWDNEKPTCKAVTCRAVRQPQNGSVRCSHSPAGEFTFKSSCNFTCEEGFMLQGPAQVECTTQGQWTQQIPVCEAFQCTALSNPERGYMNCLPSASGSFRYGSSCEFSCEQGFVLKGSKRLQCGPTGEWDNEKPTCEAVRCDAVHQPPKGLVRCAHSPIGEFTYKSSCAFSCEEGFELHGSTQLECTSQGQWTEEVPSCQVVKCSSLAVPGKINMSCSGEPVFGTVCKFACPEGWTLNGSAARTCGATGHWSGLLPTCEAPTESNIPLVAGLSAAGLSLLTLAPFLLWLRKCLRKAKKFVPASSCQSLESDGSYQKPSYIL
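Read-out: % PE-positive cells | Test system: HUVEC | Doses: One compound dose added by pin transfer | Buffer or medium: EGM-2 over gelatin coat | Signal: Immunofluorescence imaging | Benchmarks: TNF-alpha, DMSO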
SIRT5 inh = inhibitors of human sirtuin-5 desuccinylase | AID 652115 | Q9NXA8 | inhibition, % at 15 µM | Purified SirT5, succinyl-peptide AMC, trypsin-coupled fluorescence | 1.1% of 330,000 active; in the data active = inhibition above about 15%; inconclusive = no clear call, values can overlap the other calls
DENV2 CPE = DENV2-induced cell death inhibition. DENV2-infected cells, cytopathic effect rescue, plate reader. CPE inhibition, % at 9.99 µM. 1.7% of 350,000 active. AID 651640; in the data active = CPE inhibition above about 20%, passing the limit was not always enough; inconclusive = no clear call, values can overlap the other calls; tested in BHK-21 cells
Large screens that a line does not name were inactive; ! = not confirmed by another sample. In the library only some 2.9% were active in any assay of this set; here they are far more common.

CCOc1ccccc1N(C)C(=O)c1cc2c(=O)n(CC)c3ccccc3c2s1	none
Cc1cccc(C2NC(=O)c3ccccc3O2)c1 (configuration not stated)	none
COc1ccc(NC(=O)N(C)C[C@H]2OCCCC[C@@H](C)Oc3ccc(NC(=O)CCCN(C)C)cc3C(=O)N([C@@H](C)CO)C[C@@H]2C)cc1	none
CCOc1ccccc1NC(=O)C(C)CC (configuration not stated)	none (no result: E-selectin induc)
CCC(=O)N1[C@H](C#N)[C@H](c2ccccc2-c2cccc(C)c2)[C@@H]1CO	DENV2 CPE 24
Cc1ccc(S(=O)(=O)N[C@@H]2CC[C@@H](CCn3cc(C4CCCCC4)nn3)O[C@@H]2CO)cc1	none
COc1ccc(OCCN2CCN(S(=O)(=O)c3ccccc3C#N)CC2)cc1	none (no result: E-selectin induc)
N#Cc1ccc(-c2ccc(OCC(=O)NN=Cc3ccncc3)cc2)cc1	DENV2 CPE 30 (no result: E-selectin induc)
C[C@@H]1CCCCO[C@@H](CN(C)C(=O)CCC(F)(F)F)[C@@H](C)CN([C@H](C)CO)C(=O)c2cc(NC(=O)Nc3ccc(F)cc3)ccc2O1	none
C[C@@H]1CN([C@H](C)CO)C(=O)c2cccc(NS(=O)(=O)c3cn(C)cn3)c2O[C@H]1CN(C)Cc1ccncc1	none
COCCNC(=S)Nc1cc(OC)c(NC(=O)c2ccco2)cc1OC	none (no result: E-selectin induc)
COCCn1c(SCC(=O)Nc2ccc3[nH]c(=O)[nH]c3c2)nc2ccccc2c1=O	none
COC(=O)C[C@@H]1CC[C@H]2[C@H](COc3ccc(NC(=O)c4ccc(C(F)(F)F)cc4)cc3C(=O)N2C)O1	none
COc1cc(NC(=O)c2[nH]c(C)c(C(C)=O)c2C)cc(OC)c1OC	none (no result: E-selectin induc)
O=C(CC1CC1)N1CC2(C1)[C@@H](c1ccccc1)[C@@H](CO)N2CC1CCOCC1	none
COc1ccccc1S(=O)(=O)N(C)C[C@@H]1Oc2cc(C#CCC(C)C)ccc2S(=O)(=O)N([C@@H](C)CO)C[C@H]1C	SIRT5 inh 29.9 (no result: E-selectin induc)
CCOC(=O)/C(C#N)=C\c1cc(OC)c(OC)cc1[N+](=O)[O-]	none (no result: E-selectin induc)
COc1ccc(S(=O)(=O)N(C)C[C@@H]2Oc3cc(C#CC4CCCCC4)ccc3S(=O)(=O)N([C@H](C)CO)C[C@H]2C)cc1	none
CCCn1c(SCC(=O)N2CCCC(C)C2)nnc1-c1ccccn1 (configuration not stated)	SIRT5 inh 24 (no result: E-selectin induc)
Cc1noc(C)c1S(=O)(=O)Nc1ccc2c(c1)C(=O)N([C@H](C)CO)C[C@@H](C)[C@@H](CN(C)C(=O)Nc1cccc3ccccc13)OCCCC[C@@H](C)O2	none
O=C(c1ccc(F)cc1)N1CCCCN2[C@H](CO)[C@@H](c3ccc(C#CC4(O)CCCC4)cc3)[C@H]2C1	none
N#CC(c1ccccc1)C(CC(=NO)c1ccccc1)c1ccccc1 (configuration not stated)	none (no result: SIRT5 inh)
O=C(C1CCCCC1)N1CC2(C1)[C@H](c1ccccc1)[C@@H](CO)N2CC1CCCC1	none
CCOC(=O)c1cc2c(=O)n3ccccc3nc2n(Cc2ccco2)c1=NC(=O)c1ccc(OC)cc1	none
Cc1ccc2nc(SCC(=O)Nc3cc(C)on3)c(C)cc2c1	none (no result: E-selectin induc)
COc1ccc(-c2cc(C3CCN(C(=O)OC(C)(C)C)CC3)[nH]n2)cc1	none
C[C@H](CO)N1C[C@H](C)[C@H](CN(C)C(=O)c2ccccc2)Oc2cc(C3=CCCC3)ccc2S1(=O)=O	DENV2 CPE 27
COc1cc(OC)cc(C(=O)Nc2ccc3c(c2)OCCO3)c1	none
CC(=O)N1c2ccc(S(=O)(=O)N3CCC(C(=O)Nc4cccc(C)c4)CC3)cc2CC1C (configuration not stated)	none
CC(C)(C)[S@](=O)N1Cc2cc(C(=O)N3CCc4ccccc4C3)nc(-c3cccc(-c4ccncc4)c3)c2[C@@H]1CCO	none
Cc1ccc(-c2ccc(CN3C(C(C)C)C(=O)N(Cc4cn(Cc5ccco5)nn4)CCS3(=O)=O)cc2)cc1 (configuration not stated)	SIRT5 inh 15.9, DENV2 CPE 28.0 (no result: E-selectin induc)
C[C@@H]1CN([C@@H](C)CO)C(=O)Cc2cc(NC(=O)C3CC3)ccc2O[C@@H]1CN(C)Cc1ccc(-c2ccccc2)cc1	DENV2 CPE 31.3
CCOc1ccc2[nH]cc(-c3csc(N)n3)c2c1	none (no result: E-selectin induc)
O=C(C[C@H]1CC[C@@H](NS(=O)(=O)c2cccc(F)c2)[C@H](CO)O1)N1CCCCC1	DENV2 CPE 25
COc1ccc(NC(=O)Nc2ccc3c(c2)C(=O)N([C@@H](C)CO)C[C@H](C)[C@H](CN(C)Cc2ccc(C(F)(F)F)cc2)O3)cc1	none
C[C@@H]1CCCCO[C@H](CN(C)S(C)(=O)=O)[C@H](C)CN([C@@H](C)CO)C(=O)c2cc(NC(=O)CCCN(C)C)ccc2O1	none
COc1ccc(NC(=O)N(C)C[C@H]2OCCCC[C@@H](C)Oc3ccc(NS(C)(=O)=O)cc3C(=O)N([C@H](C)CO)C[C@H]2C)cc1	DENV2 CPE 95.0
COc1cccc(C#Cc2ccc3c(c2)O[C@H](CN(C)S(=O)(=O)c2ccccc2F)[C@H](C)CN([C@@H](C)CO)S3(=O)=O)c1	none
O=S1(=O)Cc2cc3ccccc3cc2C1	none (no result: E-selectin induc)
CCOc1ccccc1N1CCN(C(=O)CC(C)(C)C)CC1	none
Cc1ccccc1N(CC(=O)NC1CCCCC1)C(=O)CNC(=O)c1cccs1	E-selectin induc 44.9
C[C@H](O)C#Cc1ccc([C@H]2[C@H](CO)N3CCCCN(C(=O)c4ccncc4)C[C@@H]23)cc1	none
C/C(Cn1ncc(N2CCOCC2)c(Cl)c1=O)=N\O	DENV2 CPE 28.6
COc1ccc(S(=O)(=O)N(C)C[C@@H]2Oc3cc(C#CC4CCCC4)ccc3S(=O)(=O)N([C@@H](C)CO)C[C@H]2C)cc1	SIRT5 inh 15.6
COC(=O)C[C@@H]1C[C@H]2c3cc(NC(=O)CC4CC4)ccc3O[C@H]2[C@@H](CO)O1	DENV2 CPE 24.2!
C[C@@H]1CCCCO[C@@H](CN(C)S(=O)(=O)c2ccc(Cl)cc2)[C@H](C)CN([C@@H](C)CO)C(=O)c2cc(NC(=O)NC3CCCCC3)ccc2O1	none
N#C[C@H]1[C@@H](c2ccc(-c3ccncc3)cc2)[C@@H](CO)N1C(=O)C1CC1	none
Cc1c(CC(=O)NCCCCCC(=O)O)c(=O)oc2c(C)c3oc4c(c3cc12)CCCC4	none
O=C(O)/C=C/C(=O)Nc1ccc(SC(F)(F)C(F)(F)C(F)(F)F)cc1	none
OC[C@H]1[C@H](c2ccc(/C=C/c3ccccc3)cc2)[C@@H]2CN(Cc3ccncc3)CCCCN12	none
Cc1ccc(C)c(S(=O)(=O)N2CCCCC2CCNC(=O)C(=O)NCc2ccccn2)c1 (configuration not stated)	none
CCCc1nnc(NC(=O)Cn2c(=O)oc3ccccc32)s1	none (no result: E-selectin induc, DENV2 CPE)
Cc1ccccc1NC(=O)C1=CC=CN2CCS(=O)(=O)N=C12	none (no result: E-selectin induc)
Cc1ccc(NC(=O)c2cnn(-c3ccccc3)c2C)cc1	none (no result: E-selectin induc)
COCC(=O)N1CCCCN2[C@H](CO)[C@H](c3ccc(C#Cc4ccc(OC)cc4)cc3)[C@@H]2C1	DENV2 CPE 39
Cc1cccc(C)c1NC(=O)C(C)n1c(-c2ccc(=O)[nH]c2)nc2ccccc21 (configuration not stated)	DENV2 CPE 20.7 (no result: SIRT5 inh)
C=CCNC(=O)C12CCC(C)(C(=O)C1Br)C2(C)C (configuration not stated)	none (no result: SIRT5 inh, DENV2 CPE)
COC(=O)[C@@]1(C)CC[C@]2(C)CC[C@@]3(C)C(=CC(=O)C4[C@@]5(C)CC[C@H](O)C(C)(C)[C@@H]5CC[C@]43C)[C@H]2C1 (some centres not stated)	none (no result: SIRT5 inh, DENV2 CPE)
C[C@@H]1CCCCO[C@H](CN(C)Cc2ccc(C(=O)O)cc2)[C@H](C)CN([C@@H](C)CO)C(=O)c2cc(NC(=O)c3ccncc3)ccc2O1	DENV2 CPE 32
CC(=O)N1CC(=O)N2[C@@H](CO)[C@@H](c3ccc(-c4ccc(C#N)cc4)cc3)[C@@H]2C1	none
C[C@H]1CN([C@@H](C)CO)S(=O)(=O)c2ccc(/C=C/c3ccccc3)cc2O[C@H]1CN(C)Cc1ccccc1	SIRT5 inh 22 (no result: E-selectin induc)
CCS(=O)(=O)N1CCCCN2[C@H](CO)[C@@H](c3ccc(C#CC(C)(C)O)cc3)[C@H]2C1	DENV2 CPE 22
COCCCNC(=O)c1ccc(-c2nc3ccccc3nc2-c2ccccc2)cc1	none (no result: E-selectin induc)
CC=Cc1ccc2n(c1=O)C[C@H]1[C@H](CO)[C@@H](C(=O)NC3CCC3)N(C(=O)C3CC3)[C@@H]21 (mixture of isomers)	none
